Screening data as filed in PubChem.
T cruzi growth-1 – blocks T. cruzi growth in NIH3T3 culture | T. cruzi beta-gal in NIH3T3, GalScreen luminescence, 90 h | inhibition, % at 8.34 µM | 77,000 tested, 5.9% active | AID 624255;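 active = mean inhibition above about 93%, with at least 55% of replicates each passing it, limit read from the data, passing the limit was not always enough; inconclusive = only one of those two conditions holds; inactive = neither condition holds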
KDM4C inh – inhibitors of human demethylase GASC-1 KDM4C; Q9H3R0; GST-KDM4C 2-372, H3K9me3 peptide, LANCE TR-FRET; inhibition, % at 12.5 µM; 96,000 tested, 0.15% active;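 active = mean replicate inhibition above about 25%, with at least 55% of replicates also reaching it, limit read from the data, passing the limit was not always enough; inconclusive = only one of those two conditions met; inactive = neither condition met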
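material = GST-tagged GASC-1 (JMJD2C) catalytic fragment, aa 2-372 | amount = enzyme final amount 10 nM | medium = HEPES buffer, pH 7.5, plus ascorbate | also added = H3K9me3 peptide substrate, Fe(II), 2-oxoglutarate | dosing = single dose | times = 30 min demethylation and 1 h detection at room temperature | detection = LANCE TR-FRET | read-out basis = Fall in 671/618 emission ratio as inhibition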
IDH1 mut inh – IDH1 R132H (human) inhibition. O75874. inhibition, % at 10 µM. 70,000 tested, 0.18% active. IDH1 R132H reductase, diaphorase/resazurin fluorescence, 60 min. AID 624101; in the data active = inhibition above about 34%; inconclusive = no clear call, values can overlap the other calls; inactive = below about 11%;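 also: 0% = DMSO and 100% = no enzyme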
Target sequence (O75874 whole entry R132H): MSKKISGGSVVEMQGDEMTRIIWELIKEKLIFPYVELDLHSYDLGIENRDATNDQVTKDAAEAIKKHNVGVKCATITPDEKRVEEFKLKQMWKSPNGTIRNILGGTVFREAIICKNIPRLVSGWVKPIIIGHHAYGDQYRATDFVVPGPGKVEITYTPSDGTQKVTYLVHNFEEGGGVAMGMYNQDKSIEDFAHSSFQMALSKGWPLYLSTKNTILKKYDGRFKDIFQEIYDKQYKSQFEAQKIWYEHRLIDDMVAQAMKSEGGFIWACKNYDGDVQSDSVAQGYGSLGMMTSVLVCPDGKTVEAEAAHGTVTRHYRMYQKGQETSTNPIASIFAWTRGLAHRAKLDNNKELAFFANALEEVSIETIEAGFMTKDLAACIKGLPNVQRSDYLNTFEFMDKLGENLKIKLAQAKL
T cruzi growth-2 – blocks T. cruzi growth in NIH3T3 host cells. shares compounds with T cruzi growth-1. T. cruzi beta-gal in NIH3T3, GalScreen luminescence, 90 h. inhibition, % at 8.35 µM. 5,600 tested, 72% active;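 active = mean replicate inhibition above about 95% and at least 55% of replicates individually reaching it, limit read from the data; inconclusive = only one of the two criteria is met; inactive = neither criterion is met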
T cruzi growth-3 – blocks T. cruzi growth in NIH3T3 host cells; shares compounds with T cruzi growth-1; T. cruzi beta-gal in NIH3T3, GalScreen luminescence, 90 h; inhibition, % at 2.09 µM; 5,600 tested, 21% active; AID 651740;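 active = mean inhibition above about 95%, with at least 55% of replicates also reaching it, limit read from the data; inconclusive = meets just one of the two conditions; inactive = meets neither condition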;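 also: plate controls were neutral control median for no effect and positive control median for full effect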
3T3 cytotox – NIH/3T3 (mouse) viability loss | shares compounds with T cruzi growth-1 | NIH/3T3 viability, CellTiter-Glo ATP luminescence, 90 h | cytotoxicity (signal decrease), % at 8.35 µM | 5,600 tested, 14% active;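 active = mean signal decrease across replicates above about 35% based on untreated-well scatter, with enough replicates individually passing, limit read from the data; inconclusive = no rule stated though some were filed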;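 also: 0% = median of neutral control wells and 100% = median of positive control wells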
3T3 cytotox 2 – NIH/3T3 (mouse) viability loss; shares compounds with T cruzi growth-1; NIH/3T3 viability, CellTiter-Glo ATP luminescence, 90 h; inhibition, % at 24.9 µM; 5,600 tested, 56% active;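 active = mean loss of cell viability signal at or above a set limit, and enough replicates individually reaching it; inconclusive = meets only the mean limit or only the replicate share; inactive = meets neither condition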;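 also: 0% = median of neutral control wells and 100% = median of positive control wells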
Numbers without * were called inactive; ? = inconclusive; . = no result shown. Only a selection was taken, and hits are over-represented in it overall.

SMILES | T cruzi growth-1 | KDM4C inh | IDH1 mut inh | T cruzi growth-2 | T cruzi growth-3 | 3T3 cytotox | 3T3 cytotox 2
CCC(=O)N1CCCCN2[C@H](CO)[C@@H](c3ccc(C#Cc4cccnc4)cc3)[C@@H]2C1 | 44 | -1 | . | . | . | . | .
CCCC#Cc1ccc([C@H]2[C@H](CO)N3CCCCN(CC4CCOCC4)C[C@@H]23)cc1 | 129* | 1 | . | 87 | 47 | 16 | 77*
Cc1ccc(CN(CC(=O)O)S(=O)(=O)c2c(C)cc(C)cc2C)cc1 | . | . | 0 | . | . | . | .
C[C@H]1CN([C@@H](C)CO)C(=O)c2cccc(NC(=O)Nc3ccc(C(F)(F)F)cc3)c2O[C@@H]1CN(C)S(=O)(=O)c1cccs1 | 85 | 7 | 2 | . | . | . | .
C[C@H](CO)N1C[C@H](C)[C@H](CN(C)S(=O)(=O)c2cccc(F)c2)Oc2ncc(-c3cc4ccccc4o3)cc2C1=O | . | -4 | -1 | . | . | . | .
O=C(C[C@@H]1CC[C@@H]2[C@H](COC[C@H](O)CN2S(=O)(=O)c2ccc(F)cc2)O1)N[C@H]1CCN(Cc2ccccc2)C1 | 22 | 1 | . | . | . | . | .
O=C(CN1CCOCC1)N1CCCCN2[C@@H](CO)[C@H](c3ccc(-c4ccccc4F)cc3)[C@@H]2C1 | ? | 0 | . | 79 | 73 | -9 | -27
C[C@H]1CN([C@@H](C)CO)C(=O)c2cc(NC(=O)C3CCCCC3)ccc2O[C@H]1CN(C)Cc1ccc(C(F)(F)F)cc1 | 15 | 1 | 2 | . | . | . | .
COc1ccc(C#Cc2ccc3c(c2)[C@@H]2[C@@H](CCN2C(=O)C2CCCCC2)[C@@H](CO)N3)cc1 | 101* | -1 | . | 101* | 86 | 27 | 95*
CC(C)C#Cc1ccc2c(c1)O[C@H](CN(C)C(=O)c1cccc(F)c1)[C@H](C)CN([C@@H](C)CO)S2(=O)=O | 118* | 0 | 2 | 109* | 92 | 28 | 78*
CC(C)c1cc2c(cc1O)[C@@]1(C(=O)O)CCCC(C)(C)C1CC2 (stereo partly specified) | . | . | 0 | . | . | . | .
C[C@H](CO)N1C[C@H](C)[C@@H](CN(C)Cc2ccncc2)Oc2ncc(C#Cc3ccccn3)cc2C1=O | ? | 4 | -1 | 108* | 47 | -14 | 7
COc1cccc(S(=O)(=O)NCC(=O)N2CCCCC2C)c1 (stereo unspecified) | . | . | 0 | . | . | . | .
N#C[C@H]1[C@H](c2ccc(-c3cncnc3)cc2)[C@@H](CO)N1C(=O)C1CCC1 | 86 | 1 | . | . | . | . | .
Cc1ccc(NC(=O)CN(c2cc(Cl)c(Cl)cc2Cl)S(C)(=O)=O)cc1Cl | . | . | 0 | . | . | . | .
Cc1cccc(S(=O)(=O)N2C[C@@H]3[C@H](c4ccccc42)[C@@H](CO)N3CC2CCOCC2)c1 | 24 | 0 | . | . | . | . | .
Cc1ccc(-c2ccc3c(c2)O[C@H](CN(C)Cc2cccnc2)[C@@H](C)CN([C@@H](C)CO)S3(=O)=O)cc1 | 119* | 0 | . | 106* | 97* | 50* | 105*
COc1ccc(S(=O)(=O)N(CC(=O)N2CCOCC2)C2CCCCC2)cc1OC | . | . | 0 | . | . | . | .
CCCC#Cc1cnc2c(c1)C(=O)N([C@H](C)CO)C[C@@H](C)[C@@H](CN(C)C(=O)Nc1cc(F)ccc1F)O2 | 14 | 4 | 0 | . | . | . | .
COCC#Cc1ccc([C@@H]2[C@H](CO)N3CCCCN(S(=O)(=O)c4cccc(OC)c4)C[C@@H]23)cc1 | 107* | -2 | . | 103* | 38 | 32 | 45*
CCn1c(SCC(=O)Nc2cc(Cl)ccc2Cl)nnc1-c1ccc(Cl)cc1 | . | . | 0 | . | . | . | .
CC=Cc1ccc2n(c1=O)C[C@@H]1[C@@H](CO)[C@H](C(=O)NCCC)[C@H]2N1CC1CC1 (mixture of isomers) | 102* | 0 | . | 31 | -45 | 14 | -15
COc1cc(S(=O)(=O)NCc2ccccn2)ccc1Br | . | . | 0 | . | . | . | .
O=C1O[C@H](c2ccccc2)[C@H](c2ccccc2)N2[C@H]1[C@@H](C(=O)O)[C@]1(C(=O)Nc3ccc(C#CCCO)cc31)[C@H]2c1ccc(OCCO)cc1 | . | . | 0 | . | . | . | .
Cc1ccc(-n2c(SCC(N)=O)nnc2-c2cccs2)cc1 | . | . | 3 | . | . | . | .
